From PubChem BioAssay AID804 (SRMLSC, 2007) come the findings set out here.

The campaign covered roughly 140,000 compounds. About 710 (0.51%) were called active.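 The calls were made as follows: active = inhibition above a set limit, 3 SD over the mean compound inhibition (cut at about 44% in these data); inactive = the rest.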 This excerpt belongs to a sample that is enriched for actives.

A word on the inhibition: it is the drop in the measured response relative to a control, in per cent.

The nature of the experiment: BB579 yeast growth reduction, restrictive medium – S. cerevisiae, yeast lifespan-shortening project, primary screen (AID 804). To be noted: OD615, 48 h, at 10 µM, stronger effect = higher value. In a few lines:
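Detection: OD615 turbidity measurement; Material: Saccharomyces cerevisiae DeaD strain BB579, replicative lifespan model yeast; Timing: 48 h exposure, 30 °C; Doses: single 10 µM dose; Medium: CSMM-D restrictive synthetic medium containing dextrose (glucose); Controls: amphotericin B at 10 µg/mL as positive control.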
Consider `COc1ccc(C(=O)O/N=C(\N)Cc2ccc(Cl)cc2Cl)cc1OC`, for which the inhibition is -25.8% (inactive). The same measure for `Clc1cccc(CN2COc3c(cc(Cl)c4cccnc34)C2)c1`: 99.4% (active); for `Cc1cccc(NC(=O)Cn2c(=O)n(Cc3ccccc3)c(=O)c3c(C)c(C)sc32)c1`: -27.1% (inactive).

Consider `Cc1nc(N2CCCC2C(=O)O)c2oc3ccccc3c2n1` (stereo unspecified), for which the inhibition was -21.7% (inactive). The same measure for `Cn1c(=O)c(Sc2ccc(Cl)cc2)c(O)c2ccccc21`: -21.7% (inactive); for `CCOC(=O)C1CCN(C(=O)/C=C/c2cc(OC)c(OC)c(OC)c2)CC1`: -12.6% (inactive); for `S=C(NCc1ccc(Cl)cc1)NC1CCCCC1`: -27.3% (inactive).

Turning to `Cc1c(C=O)c2ccccn2c1C(=O)c1ccncc1`, the inhibition is 43.9% (active). The same measure for `CCOc1cc(N2CCOCC2)c(OCC)cc1NC(=O)COC(=O)[C@H](Cc1c[nH]c2ccccc12)NC(C)=O`: -16% (inactive). The same measure for `CNC(=O)c1cc2c(ccc3ccccc32)oc1=N`: 87% (active); for `N/C(=N\OC(=O)CC1CCCCC1)c1ccccc1`: -2.81% (inactive); for `CCn1ncc(CNC(=O)C2(C)CC2(Br)Br)c1C` (stereo unspecified): -38.8% (inactive).

With `CCN(CC)c1ccc(S(=O)(=O)N2CCOCC2)cc1NC(=O)CSc1cccc[n+]1[O-]`, the inhibition was 89% (active). For the compound `O=C(Nc1ccccc1)OCc1cc(-c2ccc(Cl)cc2)on1`, the inhibition was -39.2% (inactive). The same measure for `Cc1scc(C(=O)NNC(=S)NCc2ccccc2)c1C`: -2.5% (inactive). Turning to `O=C(COC(=O)CSc1nnc(-c2ccc(Cl)cc2)o1)Nc1cc(Cl)cc(Cl)c1`, the inhibition was -26.3% (inactive).

With `COc1ccc(/C=C/C(=O)c2cc(Br)ccc(=O)c2O)cc1`, the inhibition is 96% (active). The same measure for `Cc1cc(OCCCC(=O)NCCN2C(=O)S/C(=C\c3cccnc3)C2=O)ccc1Cl`: -3.48% (inactive); for `CC1=C[C@H]2Cc3cc(C)cc(C)c3S(=O)(=O)[C@@H]2C=C1`: -12.4% (inactive); for `Nc1nc(SCC(=O)NN(c2ccccc2)c2ccccc2)n[nH]1`: -6.56% (inactive).

Take `CN1c2ccccc2-c2nc3ccccc3n2C1c1ccco1` (stereo unspecified): the inhibition was -46.1% (inactive). For the compound `O=C1Nc2ccccc2C12Nc1ccccc1S2` (stereo unspecified), the inhibition is -30.7% (inactive). The same measure for `COc1cc(/C=C2\SC(=S)N(Nc3ncc(C(F)(F)F)cc3Cl)C2=O)cc(OC)c1OC`: -16.3% (inactive); for `CC(C)(C)C1C/C(=C/c2ccco2)C(=O)/C(=C/c2ccco2)C1` (stereo unspecified): -19.6% (inactive). The same measure for `OC(CNCC1CCCO1)Cn1c2ccc(Br)cc2c2cc(Br)ccc21` (stereo unspecified): 98.7% (active); for `COc1ccc(C2Nc3ccccc3C(=O)N2c2ccc(F)cc2)cc1Cn1nnc2ccccc21` (stereo unspecified): -29.1% (inactive); for `CCOC(=O)N1CCN(C(=O)c2cc3c(ccc4ccccc43)oc2=O)CC1`: 4.59% (inactive). The same measure for `CCOC(=O)c1cnc(-n2nc(C)cc2C)nc1-n1nc(C)cc1C`: -33.3% (inactive); for `Cc1cccc(NC(=S)NCc2ccc3[nH]c4c(c3c2)CCCC4)c1`: 15.9% (inactive). Take `Cn1c(=O)c(C(=O)Nc2ncccn2)c(O)c2ccccc21`: the inhibition was 68.5% (active). The same measure for `COc1ccc(-n2nnnc2-c2nc3ccccc3s2)cc1`: -33.6% (inactive). As for `Cc1ccc(CCC(=O)Nc2ncc(Cc3cc(Cl)ccc3Cl)s2)o1`, the figure is -66.6% (inactive). Turning to `Oc1ccc(Br)cc1C=Nc1ccc2[nH]ncc2c1`, the inhibition was -67.6% (inactive). The same measure for `CN1CCC(=NNC(=O)c2ccc(N(Cc3ccc(Cl)cc3)S(C)(=O)=O)cc2)CC1`: -8.48% (inactive). As to `COC(=O)C1=C(C)N(C)C(=S)NC1c1ccccc1` (stereo unspecified), the inhibition is 8.95% (inactive). As for `COc1ccc(C(=O)C[n+]2ccc(C)cc2)cc1`, the figure is -28.4% (inactive); as for `CCCCC1N2CC3([N+](=O)[O-])CN1CC([N+](=O)[O-])(C2)C3(C)C` (stereo unspecified), -27.8% (inactive); as for `Cc1ccc(S(=O)(=O)N(C)C)cc1NC(=O)/C=C/c1cccs1`, -48% (inactive). As for `COc1ccc(Cc2nnc(N/N=C/c3ccccc3O)[nH]c2=O)cc1OC`, the figure is -57% (inactive); as for `Cc1ccc(OC(=O)CCC(=O)Nc2ccc(Br)cc2)cc1`, 3.42% (inactive); as for `Cn1c(-c2ccco2)nc2cc3ccccc3cc21`, 60.5% (active). As for `CCOC(=O)c1cnc(-c2ccccc2)nc1Oc1ccc(C)cc1`, the figure is -3.41% (inactive); as for `Cc1ccc2[nH]c(=O)c(CC=C(Cl)Cl)c(C)c2c1`, -51.5% (inactive); as for `O=C1c2ccccc2NC(c2ccc(-c3cccc(Cl)c3)o2)N1O` (stereo unspecified), 64.1% (active). On to `O=C(CSc1ncn[nH]1)Nc1nsc(-c2ccccc2)n1`, for which the inhibition is 4.99% (inactive). As for `CC(OC(=O)CNS(=O)(=O)/C=C/c1ccccc1)C(=O)Nc1ccc(S(=O)(=O)N2CCCC2)cc1` (stereo unspecified), the figure is -25.4% (inactive). The same measure for `Cc1ccc(Cl)cc1N1CCN(C(=O)c2cccc3c(=O)c(C)c(-c4ccccc4)oc23)CC1`: -11.9% (inactive); for `COCC(C)n1c(C)cc(C(=O)CSc2cc(C)c3ccccc3n2)c1C` (stereo unspecified): -56.2% (inactive); for `O=C(Nc1nnc(C2CC2)s1)c1ccccn1`: 62% (active). As to `O=C(Nc1cccc([N+](=O)[O-])c1)c1ccc2c(c1)OCO2`, the inhibition was -10.3% (inactive). The same measure for `CCOC(=O)c1ccccc1C(=O)N1CCOCCOCCOCC1`: -13.3% (inactive); for `CCSc1nc(C)nc2c1oc1ccccc12`: -45.9% (inactive); for `CN(Cc1ccccc1)C(=O)COC(=O)c1ccccc1Nc1ccccc1`: -8.71% (inactive). The same measure for `COc1ccc(CN2CN(C(C)C)CSC2=S)cc1`: 68.5% (active); for `CC(C)n1c(O)c(N=Nc2ccccn2)c2ccccc21`: -16.1% (inactive). As for `O=c1c(Cl)c(NCc2ccc(F)cc2Cl)cnn1C12CC3CC(CC(C3)C1)C2`, the inhibition is -27.1% (inactive). The same measure for `CCOC(=O)NN1C(=O)c2ccccc2NC1c1ccccc1O` (stereo unspecified): 7.28% (inactive); for `O=C(CCc1nc2ccccc2c(=O)[nH]1)OCC(=O)c1cccc(Cl)c1`: -13.4% (inactive).

`COc1ccc(Br)cc1/C=N/n1c(C)nnc1C`: the inhibition is -33.3% (inactive). As for `Cn1c(CNC(=O)c2ccccc2F)nnc1SCc1ccc(F)cc1`, the figure is 6.65% (inactive); as for `O=C(COC(=O)/C=C/c1cn(-c2ccccc2)nc1-c1cccnc1)Nc1ccc(Cl)cc1Cl`, -21.4% (inactive); as for `NC1=C([N+](=O)[O-])C(c2ccccc2)C2=C(CCCC2=O)O1` (stereo unspecified), -44.3% (inactive). The same measure for `COc1ccc(CCNC(=O)CSc2nc(-c3ccc(OC)c(OC)c3)ccc2C#N)cc1`: -21.2% (inactive); for `CCc1cc(C(N)=O)c(NC(=O)c2ccc(OC)cc2)s1`: 13.8% (inactive); for `CCCc1ccc(OCC(=O)NNC(=S)NC(=O)c2ccco2)cc1`: 98.5% (active). In the case of `Oc1c(CN2CCN(c3ccc(F)cc3)CC2)cc(Cl)c2cccnc12`, the inhibition was 99.3% (active). As for `CCOC(=O)c1cc2c(nc1NC(=S)Nc1ccccc1)CC(C)(CC)OC2` (stereo unspecified), the figure is 0.93% (inactive); as for `O=C(O)c1ccc(/C=N/NC(=O)c2ccc(Br)cc2)cc1`, -28.3% (inactive).

On to `CC1CCN(c2ccc(C(=O)Nc3nnc(C4CC4)s3)cc2[N+](=O)[O-])CC1`, for which the inhibition was -33% (inactive). As for `Cc1ncc(CC(=O)n2cc(C(=O)c3cc(Cl)ccc3O)cn2)s1`, the figure is 68.2% (active). The same measure for `Cc1cc2cc(CNC(=O)c3cccs3)ccc2[nH]1`: -4.49% (inactive); for `Cc1c(Cl)c([N+](=O)[O-])nn1CCCC(=O)Nc1cc(Cl)ccc1Cl`: 2.39% (inactive); for `O=C(CC(O)(C(F)(F)F)C(F)(F)F)Nc1ccc(Cl)c(Cl)c1`: 80.1% (active).

Regarding `O=C(Cc1coc2ccc3ccccc3c12)NCc1cccs1`, the inhibition is -8.63% (inactive). The same measure for `S=C(NCc1ccc(Cl)cc1)NC12CC3CC(CC(C3)C1)C2`: 50% (active); for `Cc1nn(Cc2ccccc2)c(C)c1C(=O)NCCN1C(=O)S/C(=C\c2ccc(F)cc2)C1=O`: -32.9% (inactive); for `COC(=O)c1sc2ncccc2c1OCc1ccc(Cl)cc1Cl`: -44.1% (inactive). The same measure for `COC(=O)Cn1c2ccc(C)cc2c2nc(C)sc21`: 43.6% (active); for `CCNC(=O)NC(=O)C(C)OC(=O)C1CCN(S(=O)(=O)c2ccccc2F)CC1` (stereo unspecified): 6.21% (inactive). As for `CCCc1cc(-c2nc(-c3ccc(C)cc3)cs2)ccn1`, the figure is 6.88% (inactive). Regarding `N#C/C(=C/c1cccc([N+](=O)[O-])c1)c1nnc2n1CCCCC2`, the inhibition was -18.8% (inactive). As for `O=C(NC1CCCC1)C(NS(=O)(=O)c1ccc(Br)s1)c1ccccc1` (stereo unspecified), the figure is -26.3% (inactive); as for `COc1ccc(/C=C/C(=O)c2ccc(OC)cc2O)cc1`, -54.2% (inactive); as for `Cc1ccc(OCC(=O)Nc2ccccc2Sc2ccc(Cl)cc2)c([N+](=O)[O-])n1`, -29.5% (inactive). As for `O=S(=O)(c1ccc(F)cc1)N1CCN(C(=S)NCc2ccco2)CC1`, the figure is -18% (inactive); as for `CCOC(=O)CC(NC(=O)C1c2ccccc2Oc2ccccc21)c1ccc(C)cc1` (stereo unspecified), -27.5% (inactive); as for `COc1cccc(NC(=S)NC(=O)c2c(Cl)c(C)nn2C)c1`, -62.5% (inactive). The same measure for `CC(=O)NC1=NN(C(C)=O)C(C)(c2ccc(C)cc2)S1` (stereo unspecified): -33.1% (inactive); for `Cc1c(Cl)cccc1NC(=O)Nc1ccc(C(=O)N2CCCC2)cc1`: -7.32% (inactive); for `O=C(Nc1cccc(F)c1)c1coc(=O)c(Br)c1`: -16.6% (inactive).

Turning to `COC(=O)c1ccccc1NC(=S)NC(=O)c1ccccc1F`, the inhibition is -31.5% (inactive).
